Experimental data: ChEMBL document CHEMBL1154611 (J Med Chem, 2009)
Values after ≈ are worked out from the molar mass of the structure shown.

Assays:
[1] = biological target: Motilin receptor (Oryctolagus cuniculus, UniProt A5A4K8); assay: Agonist activity at motilin receptor in rabbit smooth muscle assessed as maximal possible tissue contraction; type: functional
Procedure, shortened: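 Rabbit smooth muscle contractility assay. EC50 is the concentration giving 50% of the maximal possible contraction. Tachyphylaxis is the % contractile response to an EC90 drug concentration after three cycles of administration and washout.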

[2] = test system: Streptococcus pneumoniae; assay: Antibacterial activity against erythromycin-sensitive Streptococcus pneumoniae ATCC 6301; type: functional
Procedure, shortened: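 MIC, the minimal growth inhibitory concentration, was determined in routine screening against the highly erythromycin-sensitive strain Streptococcus pneumoniae ATCC6301.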

[3] = biological target: T1, hERG (KCNH2) (Homo sapiens, UniProt Q12809); assay: Inhibition of human ERG expressed in HEK cells at 30 uM; type: cell-based, HEK293; details: HEK cells expressing human ERG
[4] = biological target: T1, hERG (KCNH2); assay: Inhibition of human ERG expressed in HEK cells at 300 uM; type: cell-based, HEK293; details: HEK cells expressing human ERG

Motilin receptor, sequence (A5A4K8 whole entry): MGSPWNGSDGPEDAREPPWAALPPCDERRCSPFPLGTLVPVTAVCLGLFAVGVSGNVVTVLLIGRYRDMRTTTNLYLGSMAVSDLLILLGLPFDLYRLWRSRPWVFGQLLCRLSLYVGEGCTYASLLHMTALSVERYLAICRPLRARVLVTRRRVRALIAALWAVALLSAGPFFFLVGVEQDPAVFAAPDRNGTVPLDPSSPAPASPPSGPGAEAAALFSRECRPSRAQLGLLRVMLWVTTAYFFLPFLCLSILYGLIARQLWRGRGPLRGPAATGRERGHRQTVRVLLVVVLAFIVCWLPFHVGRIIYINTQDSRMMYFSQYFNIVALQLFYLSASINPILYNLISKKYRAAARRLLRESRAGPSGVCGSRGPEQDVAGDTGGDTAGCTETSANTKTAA
T1 sequence (Q12809 whole entry): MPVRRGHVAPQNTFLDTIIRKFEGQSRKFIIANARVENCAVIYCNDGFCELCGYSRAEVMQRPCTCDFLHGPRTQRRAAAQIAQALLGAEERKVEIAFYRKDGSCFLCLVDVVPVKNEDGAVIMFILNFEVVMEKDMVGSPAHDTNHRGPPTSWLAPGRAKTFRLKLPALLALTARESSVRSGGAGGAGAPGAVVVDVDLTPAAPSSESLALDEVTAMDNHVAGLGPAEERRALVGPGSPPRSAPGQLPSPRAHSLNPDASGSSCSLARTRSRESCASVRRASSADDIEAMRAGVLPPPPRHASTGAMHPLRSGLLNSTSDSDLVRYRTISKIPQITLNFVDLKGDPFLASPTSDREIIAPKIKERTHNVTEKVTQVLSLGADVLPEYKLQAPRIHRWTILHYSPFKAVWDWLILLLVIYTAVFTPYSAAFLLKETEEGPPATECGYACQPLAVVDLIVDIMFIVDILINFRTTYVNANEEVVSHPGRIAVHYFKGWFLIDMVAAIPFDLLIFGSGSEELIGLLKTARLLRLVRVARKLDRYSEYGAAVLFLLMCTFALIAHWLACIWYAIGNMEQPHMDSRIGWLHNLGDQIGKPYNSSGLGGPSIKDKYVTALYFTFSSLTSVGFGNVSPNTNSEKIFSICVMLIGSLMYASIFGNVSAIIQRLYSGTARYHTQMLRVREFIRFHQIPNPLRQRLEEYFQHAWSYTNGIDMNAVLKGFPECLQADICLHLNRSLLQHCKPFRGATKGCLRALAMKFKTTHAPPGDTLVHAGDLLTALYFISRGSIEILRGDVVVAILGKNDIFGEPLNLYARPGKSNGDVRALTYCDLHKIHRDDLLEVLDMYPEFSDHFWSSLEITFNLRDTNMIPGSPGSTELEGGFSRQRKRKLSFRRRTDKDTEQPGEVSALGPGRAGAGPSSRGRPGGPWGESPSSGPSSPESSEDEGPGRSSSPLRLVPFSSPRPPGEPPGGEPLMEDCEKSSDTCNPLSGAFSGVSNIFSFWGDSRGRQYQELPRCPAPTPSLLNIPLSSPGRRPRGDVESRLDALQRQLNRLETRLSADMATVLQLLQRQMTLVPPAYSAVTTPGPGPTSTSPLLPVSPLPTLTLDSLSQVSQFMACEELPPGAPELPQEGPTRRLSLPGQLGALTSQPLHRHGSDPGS

Row | SMILES | EC50 [1] [nM] | MIC [2] [µg/mL] | inhibition at 30 µM [3] [%] | inhibition at 300 µM [4] [%]
1 | CC[C@H]1OC(=O)[C@H](C)[C@@H](O[C@H]2C[C@@](C)(OC)[C@@H](O)[C@H](C)O2)[C@H](C)[C@@H](O[C@@H]2O[C@H](C)C[C@H](N(C)C(C)C)[C@H]2O)[C@](C)(O)C[C@@H](C)[C@H](OCC(=O)NCC(F)(F)F)[C@H](C)[C@@H](O)[C@]1(C)O | 160 | 128 (≈ 142 µM) | 30 | 82
2 | CC[C@H]1OC(=O)[C@H](C)[C@@H](O[C@H]2C[C@@](C)(OC)[C@@H](O)[C@H](C)O2)[C@H](C)[C@@H](O[C@@H]2O[C@H](C)C[C@H](N(C)C(C)C)[C@H]2O)[C@](C)(O)C[C@@H](C)[C@H](OCC(=O)NOC)[C@H](C)[C@@H](O)[C@]1(C)O | 92 |  | 33 | 82
3 | CC[C@H]1OC(=O)[C@H](C)[C@@H](O[C@H]2C[C@@](C)(OC)[C@@H](O)[C@H](C)O2)[C@H](C)[C@@H](O[C@@H]2O[C@H](C)C[C@H](N(C)C(C)C)[C@H]2O)[C@](C)(O)C[C@@H](C)[C@H](OCc2ccc(C(=O)NC)cc2)[C@H](C)[C@@H](O)[C@]1(C)O | 1500 |  |  | 
4 | CC[C@H]1OC(=O)[C@H](C)[C@@H](O[C@H]2C[C@@](C)(OC)[C@@H](O)[C@H](C)O2)[C@H](C)[C@@H](O[C@@H]2O[C@H](C)C[C@H](N(C)C(C)C)[C@H]2O)[C@](C)(O)C[C@@H](C)[C@H](OCC(=O)NCc2ccccc2)[C@H](C)[C@@H](O)[C@]1(C)O | 79 | 128 (≈ 140 µM) | 67 | 100
5 | CC[C@H]1OC(=O)[C@H](C)[C@@H](O[C@H]2C[C@@](C)(OC)[C@@H](O)[C@H](C)O2)[C@H](C)[C@@H](O[C@@H]2O[C@H](C)C[C@H](N(C)C(C)C)[C@H]2O)[C@](C)(O)C[C@@H](C)[C@H](OCC(=O)NCCOC)[C@H](C)[C@@H](O)[C@]1(C)O | 50 | 128 (≈ 146 µM) | 33 | 93
6 | CC[C@H]1OC(=O)[C@H](C)[C@@H](O[C@H]2C[C@@](C)(OC)[C@@H](O)[C@H](C)O2)[C@H](C)[C@@H](O[C@@H]2O[C@H](C)C[C@H](N(C)C(C)C)[C@H]2O)[C@](C)(O)C[C@@H](C)[C@H](OCCCCC(=O)NC)[C@H](C)[C@@H](O)[C@]1(C)O | 270 |  | 3 | 45
7 | CC[C@H]1OC(=O)[C@H](C)[C@@H](O[C@H]2C[C@@](C)(OC)[C@@H](O)[C@H](C)O2)[C@H](C)[C@@H](O[C@@H]2O[C@H](C)C[C@H](N(C)C(C)C)[C@H]2O)[C@](C)(O)C[C@@H](C)[C@H](OCCCCCC(=O)NC)[C@H](C)[C@@H](O)[C@]1(C)O | 150 | 128 (≈ 144 µM) | 13 | 61
8 | CC[C@H]1OC(=O)[C@H](C)[C@@H](O[C@H]2C[C@@](C)(OC)[C@@H](O)[C@H](C)O2)[C@H](C)[C@@H](O[C@@H]2O[C@H](C)C[C@H](N(C)C(C)C)[C@H]2O)[C@](C)(O)C[C@@H](C)[C@H](OCC(=O)Nc2cnccn2)[C@H](C)[C@@H](O)[C@]1(C)O | 69 | 128 (≈ 142 µM) | 40 | 88
9 | CC[C@H]1OC(=O)[C@H](C)[C@@H](O[C@H]2C[C@@](C)(OC)[C@@H](O)[C@H](C)O2)[C@H](C)[C@@H](O[C@@H]2O[C@H](C)C[C@H](N(C)C(C)C)[C@H]2O)[C@](C)(O)C[C@@H](C)[C@H](OCC(=O)NC(C)C)[C@H](C)[C@@H](O)[C@]1(C)O | 140 | 128 (≈ 148 µM) | 26 | 89
10 | CC[C@H]1OC(=O)[C@H](C)[C@@H](O[C@H]2C[C@@](C)(OC)[C@@H](O)[C@H](C)O2)[C@H](C)[C@@H](O[C@@H]2O[C@H](C)C[C@H](N(C)C(C)C)[C@H]2O)[C@](C)(O)C[C@@H](C)[C@H](OCc2cccc(C(=O)NC)c2)[C@H](C)[C@@H](O)[C@]1(C)O | 2100 |  | 63 | 100
